From PubChem
KCNQ1 block = inhibitors of human KCNQ1 channel, primary screen, cell-based, thallium flux, high-throughput; CHO-K1 KCNQ1, FluxOR thallium flux fluorescence; stronger effect = higher value; actives 1.3% (n = 310,000); B-score at 10 µM; Potassium voltage-gated channel subfamily KQT member 1 (Homo sapiens), P51787;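 active means compounds whose thallium flux B-score, printed positive for inhibition, exceeds three library SD while starting fluorescence stays within three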;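 further: channel opened by potassium depolarization with thallium stimulus after 20 min compound exposure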
KCNQ1 pot = potentiators or activators of KCNQ1 channel, primary screen, cell-based, thallium flux, high-throughput. Potassium voltage-gated channel subfamily KQT member 1 (Homo sapiens), P51787. CHO-K1 KCNQ1, thallium flux FluxOR fluorescence; stronger effect = higher value. B-score at 10 µM. actives 0.35% (n = 310,000). AID 2648, 2010;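 active means fluorescence ratio B-score, a plate-corrected score, at least three library SD, with initial intensity B-score within 5 SD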
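Material: CHO-K1 cells stably expressing KCNQ1. Medium: assay buffer for compound exposure, DMSO matched across wells. Reagent: K+/Tl+ depolarizing stimulus. Compound dosing: single-concentration screen. Times: 37 °C overnight plating, 90-min dark dye load, 20-min compound pretreatment. Technique: FluxOR Tl+ flux fluorescence.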
KCNK9 inh-1 = KCNK9 potassium channel inhibitors, primary screen, HEK293 cells, thallium flux. Potassium channel subfamily K member 9 (Homo sapiens), Q9NPC2. FluxOR thallium flux fluorescence; stronger effect = lower value. actives 1.2% (n = 310,000). B-score at 10 µM;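 active means ratio B-score over 3 SD below the library mean, with starting fluorescence within 5 SD of its mean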;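 further: negative B-score means less thallium flux so channel inhibition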
Kir21 inh = inhibitors of mouse Kir2.1 inward-rectifier potassium channel; HEK293-Kir2.1, FluxOR thallium flux fluorescence; stronger effect = lower value; actives 0.85% (n = 310,000); B-score at 10 µM; Inward rectifier potassium channel 2 (Mus musculus), P35561; AID 1672, 2009;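 active means fluorescence ratio B-score at or below minus 3 SD of library scores, with starting-brightness B-score within 2 SD, cut at about -4.2 in these data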;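 further: channel flux triggered by added potassium and thallium sulfate stimulus; B-score of peak minus minimum fluorescence over baseline after thallium stimulus; more negative B-score means stronger Kir2.1 block with less thallium influx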
hERG protect = hERG rescue from dofetilide block, primary screen, cell-based, CHO-hERG, FluxOR thallium flux, dofetilide IC70 | actives 0.51% (n = 310,000) | Voltage-gated inwardly rectifying potassium channel KCNH2 (Homo sapiens), Q12809 | activation (rescue from dofetilide block), less the hit threshold, % at 10 µM | dofetilide IC70 present;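 active means activation above the mean of controls blocked by dofetilide plus 5 SD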;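 further: thallium influx through hERG after potassium depolarization seen as dye fluorescence rise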
KCNK3 inh = human KCNK3 channel inhibitors, primary screen, CHO cells, FluxOR thallium flux, B-score | Potassium channel subfamily K member 3 (Homo sapiens), O14649 | FluxOR fluorescence; stronger effect = lower value | B-score at 10 µM | actives 0.84% (n = 340,000) | AID 602410, 2012;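 active means B-score under library mean minus 4 SD, starting fluorescence ratio at most library mean plus 5 SD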;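 further: more negative B-score means stronger inhibition of thallium flux through KCNK3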
hERG ctr = hERG channel inhibition, counter-screen for Kir2.1 inhibitor project, cell-based, thallium flux. inhibition, % at 10 µM. hERG-expressing cells. actives 20% (n = 320). shares compounds with Kir21 inh;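 further: host cells are CHO cells stably expressing hERG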
KCNK9 inh-2 = KCNK9 channel inhibition, selectivity assay for Kir2.1 inhibitor project, cell-based | shares compounds with Kir21 inh | KCNK9-expressing cells, ion flux inhibition | inhibition, % at 10 µM | actives 5% (n = 320)
Kir2-1 patch inh = mouse Kir2.1 channel blockers, Kir2.1 inhibitor project, cell-based, secondary, automated electrophysiology; shares compounds with Kir21 inh; Kir2.1 cells, automated patch-clamp current inhibition; inhibition, % at 25 µM; actives 71% (n = 320)
A number is an active result; – = inactive; · = not tested or not shown. An excerpt weighted towards active compounds, which were near 3.7% of everything screened. Unless noted, how the calls were made is not given here.

SMILES	KCNQ1 block	KCNQ1 pot	KCNK9 inh-1	Kir21 inh	hERG protect	KCNK3 inh	hERG ctr	KCNK9 inh-2	Kir2-1 patch inh
CC(C)(C)NC(=O)CC1C[C@H](C(=O)N2CCOCC2)[C@@]2(C)c3[nH]c4ccccc4c3CCN2C1=O (stereo partly specified)	·	·	·	·	·	–	·	·	·
CCn1c(CNc2ccc(Cl)cc2)nnc1SCc1ccccc1	–	–	–	-6.2	–	–	–	–	–
OC(CNCc1ccccc1)COc1ccccc1 (stereo unspecified)	–	–	–	–	–	–	·	·	·
Oc1ccc(Nc2nc(N3CCCC3)c3ccccc3n2)cc1	–	–	–	-7.5	–	–	64%	–	–
CCN(CC)CCCN(C(=O)c1ccc(OC)cc1)c1nc(-c2ccc(OC)cc2)cs1	–	–	–	-6.1	–	–	–	–	–
N#CC(c1ccc(O)cc1)c1ncc(C(F)(F)F)cc1Cl (stereo unspecified)	–	–	–	-7.3	–	–	–	–	54%
CN(C)Cc1c(O)ccc2oc(Cc3ccccc3)cc12	–	–	–	-5.9	–	–	–	–	62%
CC(CC(=O)Nc1ccccc1)NCCCN1CCCC1=O (stereo unspecified)	–	–	–	–	–	–	·	·	·
NC(=O)C(c1ccc(Cl)cc1)c1ncc(C(F)(F)F)cc1Cl (stereo unspecified)	–	–	–	–	–	–	·	·	·
CCN(CC(=O)Nc1ccc(NC(C)=O)cc1)C(=O)c1cc(-c2ccccc2Cl)nc2ccccc12	·	·	·	·	·	–	·	·	·
CCn1c(Sc2ccc(N)cc2Cl)nc2ccccc21	–	–	–	-6.3	–	–	–	–	21%
Cc1cc(C)c(C#N)c(N2CCN(Cc3ccc4c(c3)OCO4)CC2)n1	–	–	–	–	–	–	·	·	·
Cc1cc(C)nc(SCCCNCc2ccc(Br)cc2)n1	–	–	–	-7.1	–	–	–	–	44%
C=CCn1c(SCc2cccc(C#N)c2)nnc1-c1ccccc1O	–	–	–	-5.9	–	–	–	–	24%
Cc1ccc(S(=O)(=O)N2CCCCC2)cc1NC(=O)Cn1ncc(Cl)c(Cl)c1=O	·	·	·	·	·	–	·	·	·
COC(=O)C1=C(C)N=C2SCCC(=O)N2C1c1ccc(OC(=O)c2ccco2)cc1 (stereo unspecified)	–	–	–	-7.2	–	–	–	–	–
COc1ccccc1OCCNC(=O)CN1C(=O)NC2(CCCC2)C1=O	·	·	·	·	·	–	·	·	·
CCCN(CCC)CCNC(=S)Nc1ccc2nc3n(c(=O)c2c1)CCCCC3	–	–	–	–	–	–	·	·	·
COc1ccc(CNCc2cccc3ccccc23)cc1	–	–	–	·	–	–	–	–	·
Cc1ccc(CN2CCC(c3cc(-c4cccs4)n[nH]3)CC2)cc1	–	–	–	-13	–	–	72%	–	37%
CN(C)CCN(C(=O)c1ccc2c(c1)OCCO2)c1nc2ccc(Cl)cc2s1	–	–	–	–	–	–	·	·	·
CC1CN(C(=O)CCC(=O)NCCCN2CCN(Cc3ccccc3)CC2)c2cc(Cl)ccc2O1 (stereo unspecified)	–	–	–	-6.3	–	–	64%	–	9.3%
CN(C)S(=O)(=O)c1ccc(C(=O)Nc2ccccc2C(=O)NCCCN2CCOCC2)cc1	·	·	·	·	·	–	·	·	·
